Reference: ChEMBL document CHEMBL1152521, “Synthesis and biological evaluation of radioiodinated 2,5-diphenyl-1,3,4-oxadiazoles for detecting beta-amyloid plaques in the brain” (Bioorg Med Chem, 2009)
Each block holds one compound with its values, some of them ahead of it. Activity calls are given as the source filed them. The calls are words filed in the database; no cut-off is given here.

Tests used:
[1] = Displacement of [125I]IMPY from aggregated amyloid beta (1-42) by gamma counting
Pancreas [2] = assay: Biodistribution in ddY mouse pancreas at 0.2 to 0.4 uCi, iv after 10 mins post-injection by gamma counting; assay type: ADME, organism-based; conditions: in vivo
Outline: (§1)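 Normal ddY mice (5-week-old, 22-25 g) received 0.2–0.4 μCi of the 125I-labelled agent by tail-vein injection in 100 μL saline containing 10 μL ethanol. Animals were killed at 2, 10, 30 or 60 min, and organs were removed, weighed and gamma counted. Values are % injected dose per gram, mean (SD) of 4-6 animals.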

Heart [3] = assay: Biodistribution in ddY mouse heart at 0.2 to 0.4 uCi, iv after 2 mins post-injection by gamma counting; assay type: ADME, organism-based; conditions: in vivo; outline: as §1
Kidney [4] = assay: Biodistribution in ddY mouse kidney at 0.2 to 0.4 uCi, iv after 10 mins post-injection by gamma counting; assay type: ADME, organism-based; conditions: in vivo; outline: as §1
Brain [5] = assay: Biodistribution in ddY mouse brain at 0.2 to 0.4 uCi, iv after 60 mins post-injection by gamma counting; assay type: ADME, organism-based; conditions: in vivo, 1 h; outline: as §1
Heart [6] = assay: Biodistribution in ddY mouse heart at 0.2 to 0.4 uCi, iv after 30 mins post-injection by gamma counting; assay type: ADME, organism-based; conditions: in vivo, 0.5 h; outline: as §1
Blood [7] = assay: Biodistribution in ddY mouse blood at 0.2 to 0.4 uCi, iv after 10 mins post-injection by gamma counting; assay type: ADME, organism-based; conditions: in vivo; outline: as §1
Liver [8] = assay: Biodistribution in ddY mouse liver at 0.2 to 0.4 uCi, iv after 2 mins post-injection by gamma counting; assay type: ADME, organism-based; conditions: in vivo; outline: as §1
Pancreas [9] = assay: Biodistribution in ddY mouse pancreas at 0.2 to 0.4 uCi, iv after 60 mins post-injection by gamma counting; assay type: ADME, organism-based; conditions: in vivo, 1 h; outline: as §1
Kidney [10] = assay: Biodistribution in ddY mouse kidney at 0.2 to 0.4 uCi, iv after 30 mins post-injection by gamma counting; assay type: ADME, organism-based; conditions: in vivo, 0.5 h; outline: as §1
Blood [11] = assay: Biodistribution in ddY mouse blood at 0.2 to 0.4 uCi, iv after 30 mins post-injection by gamma counting; assay type: ADME, organism-based; conditions: in vivo, 0.5 h; outline: as §1
Pancreas [12] = assay: Biodistribution in ddY mouse pancreas at 0.2 to 0.4 uCi, iv after 2 mins post-injection by gamma counting; assay type: ADME, organism-based; conditions: in vivo; outline: as §1
Blood [13] = assay: Biodistribution in ddY mouse blood at 0.2 to 0.4 uCi, iv after 2 mins post-injection by gamma counting; assay type: ADME, organism-based; conditions: in vivo; outline: as §1
Spleen [14] = assay: Biodistribution in ddY mouse spleen at 0.2 to 0.4 uCi, iv after 2 mins post-injection by gamma counting; assay type: ADME, organism-based; conditions: in vivo; outline: as §1
Intestine [15] = assay: Biodistribution in ddY mouse intestine at 0.2 to 0.4 uCi, iv after 10 mins post-injection by gamma counting; assay type: ADME, organism-based; conditions: in vivo; outline: as §1
Spleen [16] = assay: Biodistribution in ddY mouse spleen at 0.2 to 0.4 uCi, iv after 60 mins post-injection by gamma counting; assay type: ADME, organism-based; conditions: in vivo, 1 h; outline: as §1
Stomach [17] = assay: Biodistribution in ddY mouse stomach assessed per organ at 0.2 to 0.4 uCi, iv after 60 mins post-injection by gamma counting; assay type: ADME, organism-based; conditions: in vivo, 1 h
Outline: (§2)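 Normal ddY mice (5-week-old, 22-25 g) were injected by tail vein with 0.2–0.4 μCi of 125I ligand in saline (100 μL) containing 10 μL ethanol. At 2, 10, 30 or 60 min the stomach was removed and gamma counted. Values are % injected dose per organ, mean (SD) of 4-6 animals.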

Heart [18] = assay: Biodistribution in ddY mouse heart at 0.2 to 0.4 uCi, iv after 10 mins post-injection by gamma counting; assay type: ADME, organism-based; conditions: in vivo; outline: as §1
Intestine [19] = assay: Biodistribution in ddY mouse intestine at 0.2 to 0.4 uCi, iv after 60 mins post-injection by gamma counting; assay type: ADME, organism-based; conditions: in vivo, 1 h; outline: as §1
Brain [20] = assay: Biodistribution in ddY mouse brain at 0.2 to 0.4 uCi, iv after 10 mins post-injection by gamma counting; assay type: ADME, organism-based; conditions: in vivo; outline: as §1
Intestine [21] = assay: Biodistribution in ddY mouse intestine at 0.2 to 0.4 uCi, iv after 2 mins post-injection by gamma counting; assay type: ADME, organism-based; conditions: in vivo; outline: as §1
Liver [22] = assay: Biodistribution in ddY mouse liver at 0.2 to 0.4 uCi, iv after 10 mins post-injection by gamma counting; assay type: ADME, organism-based; conditions: in vivo; outline: as §1
Stomach [23] = assay: Biodistribution in ddY mouse stomach assessed per organ at 0.2 to 0.4 uCi, iv after 2 mins post-injection by gamma counting; assay type: ADME, organism-based; conditions: in vivo; outline: as §2
Heart [24] = assay: Biodistribution in ddY mouse heart at 0.2 to 0.4 uCi, iv after 60 mins post-injection by gamma counting; assay type: ADME, organism-based; conditions: in vivo, 1 h; outline: as §1
Blood [25] = assay: Biodistribution in ddY mouse blood at 0.2 to 0.4 uCi, iv after 60 mins post-injection by gamma counting; assay type: ADME, organism-based; conditions: in vivo, 1 h; outline: as §1
Liver [26] = assay: Biodistribution in ddY mouse liver at 0.2 to 0.4 uCi, iv after 60 mins post-injection by gamma counting; assay type: ADME, organism-based; conditions: in vivo, 1 h; outline: as §1
Liver [27] = assay: Biodistribution in ddY mouse liver at 0.2 to 0.4 uCi, iv after 30 mins post-injection by gamma counting; assay type: ADME, organism-based; conditions: in vivo, 0.5 h; outline: as §1
Spleen [28] = assay: Biodistribution in ddY mouse spleen at 0.2 to 0.4 uCi, iv after 10 mins post-injection by gamma counting; assay type: ADME, organism-based; conditions: in vivo; outline: as §1
Intestine [29] = assay: Biodistribution in ddY mouse intestine at 0.2 to 0.4 uCi, iv after 30 mins post-injection by gamma counting; assay type: ADME, organism-based; conditions: in vivo, 0.5 h; outline: as §1
Stomach [30] = assay: Biodistribution in ddY mouse stomach assessed per organ at 0.2 to 0.4 uCi, iv after 10 mins post-injection by gamma counting; assay type: ADME, organism-based; conditions: in vivo; outline: as §2
Kidney [31] = assay: Biodistribution in ddY mouse kidney at 0.2 to 0.4 uCi, iv after 2 mins post-injection by gamma counting; assay type: ADME, organism-based; conditions: in vivo; outline: as §1
Brain [32] = assay: Biodistribution in ddY mouse brain at 0.2 to 0.4 uCi, iv after 2 mins post-injection by gamma counting; assay type: ADME, organism-based; conditions: in vivo; outline: as §1
Stomach [33] = assay: Biodistribution in ddY mouse stomach assessed per organ at 0.2 to 0.4 uCi, iv after 30 mins post-injection by gamma counting; assay type: ADME, organism-based; conditions: in vivo, 0.5 h; outline: as §2
Brain [34] = assay: Biodistribution in ddY mouse brain at 0.2 to 0.4 uCi, iv after 30 mins post-injection by gamma counting; assay type: ADME, organism-based; conditions: in vivo, 0.5 h; outline: as §1
Spleen [35] = assay: Biodistribution in ddY mouse spleen at 0.2 to 0.4 uCi, iv after 30 mins post-injection by gamma counting; assay type: ADME, organism-based; conditions: in vivo, 0.5 h; outline: as §1
Pancreas [36] = assay: Biodistribution in ddY mouse pancreas at 0.2 to 0.4 uCi, iv after 30 mins post-injection by gamma counting; assay type: ADME, organism-based; conditions: in vivo, 0.5 h; outline: as §1
Kidney [37] = assay: Biodistribution in ddY mouse kidney at 0.2 to 0.4 uCi, iv after 60 mins post-injection by gamma counting; assay type: ADME, organism-based; conditions: in vivo, 1 h; outline: as §1
Mus musculus [38] = organism: Mus musculus; assay: Binding affinity to amyloid beta (1-42) in brain of transgenic 2576 mouse Alzheimer's model at 100 uM after 30 mins by thioflavin S staining-based fluorescence microscopic analysis
[39] = Octanol-phosphate buffer partition coefficient, log P at pH 7.4 by gamma counting of radioactivity
Mus musculus [40] = organism: Mus musculus; assay: Binding affinity to amyloid beta (1-42) in normal mouse brain at 100 uM after 30 mins by thioflavin S staining-based fluorescence microscopic analysis

Drug uptake (Pancreas [2]): 4.39 % ID/g
Drug uptake (Heart [3]): 3.99 % ID/g
Drug uptake (Kidney [4]): 7.8 % ID/g
Drug uptake (Brain [5]): 1.78 % ID/g
Drug uptake (Heart [6]): 2.03 % ID/g
Drug uptake (Blood [7]): 3.51 % ID/g
Drug uptake (Liver [8]): 15.87 % ID/g
Drug uptake (Pancreas [9]): 2.14 % ID/g
Drug uptake (Kidney [10]): 5.71 % ID/g
Drug uptake (Blood [11]): 2.53 % ID/g
Drug uptake (Pancreas [12]): 5.32 % ID/g
Drug uptake (Blood [13]): 3.28 % ID/g
Drug uptake (Spleen [14]): 3.56 % ID/g
Drug uptake (Intestine [15]): 11.34 % ID/g
Drug uptake (Spleen [16]): 2.05 % ID/g
Drug uptake (Stomach [17]): 5.5 %ID
Drug uptake (Heart [18]): 3.55 % ID/g
Drug uptake (Intestine [19]): 16.22 % ID/g
Drug uptake (Brain [20]): 5.93 % ID/g
Drug uptake (Intestine [21]): 2.28 % ID/g
Drug uptake (Liver [22]): 19.12 % ID/g
Drug uptake (Stomach [23]): 1.4 %ID
Drug uptake (Heart [24]): 1.54 % ID/g
Drug uptake (Blood [25]): 2.21 % ID/g
Drug uptake (Liver [26]): 10.01 % ID/g
Drug uptake (Liver [27]): 12.64 % ID/g
Drug uptake (Spleen [28]): 4.1 % ID/g
Drug uptake (Intestine [29]): 12.58 % ID/g
Drug uptake (Stomach [30]): 4.73 %ID
Drug uptake (Kidney [31]): 9.14 % ID/g
Drug uptake (Brain [32]): 2.98 % ID/g
Drug uptake (Stomach [33]): 4.79 %ID
Drug uptake (Brain [34]): 3.16 % ID/g
Drug uptake (Spleen [35]): 2.63 % ID/g
Drug uptake (Pancreas [36]): 2.5 % ID/g
Drug uptake (Kidney [37]): 3.81 % ID/g
SMILES: CN(C)c1ccc(-c2nnc(-c3ccc([125I])cc3)o2)cc1

Activity (Mus musculus [38]): Active
Ki [1]: 46.1 nM
logD [39]: 2.58
SMILES: COc1ccc(-c2nnc(-c3ccc(I)cc3)o2)cc1

Drug uptake (Pancreas [2]): 1.98 % ID/g
Drug uptake (Heart [3]): 4.8 % ID/g
Drug uptake (Kidney [4]): 4.85 % ID/g
Drug uptake (Brain [5]): 0.36 % ID/g
Drug uptake (Heart [6]): 0.92 % ID/g
Drug uptake (Blood [7]): 1.6 % ID/g
Drug uptake (Liver [8]): 9.6 % ID/g
Drug uptake (Pancreas [9]): 0.57 % ID/g
Drug uptake (Kidney [10]): 4.36 % ID/g
Drug uptake (Blood [11]): 1.26 % ID/g
Drug uptake (Pancreas [12]): 4.74 % ID/g
Drug uptake (Blood [13]): 1.84 % ID/g
Drug uptake (Spleen [14]): 2.44 % ID/g
Drug uptake (Intestine [15]): 4.49 % ID/g
Drug uptake (Spleen [16]): 0.6 % ID/g
Drug uptake (Stomach [17]): 2.9 %ID
Drug uptake (Heart [18]): 1.73 % ID/g
Drug uptake (Intestine [19]): 19.85 % ID/g
Drug uptake (Brain [20]): 2.74 % ID/g
Drug uptake (Intestine [21]): 2.07 % ID/g
Drug uptake (Liver [22]): 12.6 % ID/g
Drug uptake (Stomach [23]): 0.71 %ID
Drug uptake (Heart [24]): 0.43 % ID/g
Drug uptake (Blood [25]): 0.8 % ID/g
Drug uptake (Liver [26]): 4.65 % ID/g
Drug uptake (Liver [27]): 8.07 % ID/g
Drug uptake (Spleen [28]): 1.51 % ID/g
Drug uptake (Intestine [29]): 10.06 % ID/g
Drug uptake (Stomach [30]): 1.41 %ID
Drug uptake (Kidney [31]): 7.14 % ID/g
Drug uptake (Brain [32]): 3.75 % ID/g
Drug uptake (Stomach [33]): 3.12 %ID
Drug uptake (Brain [34]): 1.04 % ID/g
Drug uptake (Spleen [35]): 0.8 % ID/g
Drug uptake (Pancreas [36]): 0.96 % ID/g
Drug uptake (Kidney [37]): 2.48 % ID/g
SMILES: COc1ccc(-c2nnc(-c3ccc([125I])cc3)o2)cc1

More lines, now with the values behind:

SMILES: OCCOCCOCCOc1ccc(-c2nnc(-c3ccc(I)cc3)o2)cc1
Ki [1]: 258 nM

SMILES: CN(C)c1ccc(-c2nc(-c3ccc(I)cc3)no2)cc1
logD [39]: 3.22

SMILES: OCCOCCOc1ccc(-c2nnc(-c3ccc(I)cc3)o2)cc1
Ki [1]: 349 nM

SMILES: COc1ccc(-c2nc(-c3ccc(I)cc3)no2)cc1
logD [39]: 3.37

SMILES: Oc1ccc(-c2nnc(-c3ccc(I)cc3)o2)cc1
Ki [1]: 230 nM

SMILES: CN(C)c1ccc(-c2nnc(-c3ccc(I)cc3)o2)cc1
Activity (Mus musculus [38]): Active
Ki [1]: 20.1 nM
logD [39]: 2.43
Activity (Mus musculus [40]): inactive

SMILES: OCCOc1ccc(-c2nnc(-c3ccc(I)cc3)o2)cc1
Ki [1]: 282 nM
